Data set [1] deals with Yellow fever virus. Put plainly: Antiviral activity against Yellow fever virus infected in BHK-21 cells assessed as inhibition of virus-induced cytopathicity after 3 to 4 days by MTT assay. In kind it is functional, organism-based. (Cytopathic effects are the visible damage that an infection or toxin causes in cultured cells.)
The test system of data set [2] is Vero. Briefly: Cytotoxicity against african green monkey Vero 76 cells by crystal violet staining. In kind it is cell-based. Particulars: chlorocebus sabaeus, vero. The method, boiled down: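 Mock-infected Vero 76 seeded at 4 × 10^5 cells/mL, run in parallel with plaque assays, with or without serial compound dilutions. Cell number of monolayers determined by crystal violet staining. CC50 = concentration reducing viable cell number 50%.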

Data set [3] concerns Coxsackievirus B2. Briefly: Antiviral activity against Coxsackie virus type B2 virus infected in african green monkey Vero-76 cells after 3 days by plaque reduction assay. The class given is functional, organism-based. The following applies: Enterovirus B, Vero 76, 72 h. The gist of the method:
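Vero 76 cells seeded at 2 × 10^5 cells/well, grown overnight to confluence at 37 °C in 5% CO2, then infected at 50–100 PFU/well. Unadsorbed virus removed. Overlay of DMEM with 1% inactivated FCS and 0.75% methylcellulose, with or without serial compound dilutions. After 3 days at 37 °C, fixed and stained with crystal violet in PBS/50% ethanol; plaques counted. EC50 is the concentration reducing plaque number by 50%.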
On the technique in general: Plaque reduction counts the foci of infection that form in a cell layer.

Data set [4] has as its system Vesicular stomatitis virus. Briefly: Antiviral activity against Vesicular stomatitis virus after 2 days by plaque reduction assay. In kind it is functional, organism-based.
Data set [5] relates to Vaccinia virus. Briefly: Antiviral activity against Vaccinia virus after 3 days by plaque reduction assay. The following applies: Orthopoxvirus vaccinia. The class given is functional, organism-based.
Data set [6] concerns Human immunodeficiency virus 1. Put plainly: Antiviral activity against HIV1 infected in human MT4 cells assessed as inhibition of virus-induced cytopathicity after 4 days by MTT assay. The class given is functional, organism-based.
In data set [7] the test system is Respiratory syncytial virus. Put plainly: Antiviral activity against Respiratory syncytial virus A2 infected in Vero-76 cells after 5 days by plaque reduction assay. In kind it is functional, organism-based. The following applies: human respiratory syncytial virus, A2, Vero 76, 120 h.
Data set [8] can be described thus: Cytotoxicity against MDBK cells after 48 to 96 hrs by MTT assay. The class given is cell-based, Bos taurus. The following applies: cattle, mdbk. The method, boiled down: (§1)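 Mock-infected cells in maintenance medium, MDBK at 6 × 10^5 and BHK at 1 × 10^6 cells/mL initial density, with or without serial compound dilutions. Run in parallel with antiviral assays. Viability by MTT after 48–96 h at 37 °C, 5% CO2. CC50 = concentration reducing viability 50%.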

For data set [9], the system named is Mammalian orthoreovirus 1. Briefly: Antiviral activity against Reovirus-1 infected in BHK-21 cells assessed as inhibition of virus-induced cytopathicity after 3 to 4 days by MTT assay. In kind it is functional, organism-based. The following applies: Mammalian orthoreovirus 1, BHK-21. The gist of the method: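 BHK-21 cells seeded at 5 × 10^4 cells/well, grown overnight to confluent monolayers at 37 °C in 5% CO2, then infected at m.o.i. 0.01 in serum-free medium. One hour later, MEM Earle's with 1% final inactivated FCS added, with or without serial compound dilutions. Viability read by MTT after 3–4 days at 37 °C. EC50 is the concentration giving 50% protection from cytopathogenicity.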

Data set [10] concerns MT4. Briefly: Cytotoxicity against human MT4 cells after 96 hrs by MTT assay. The class given is cell-based. The following applies: mt4, 96 h. The method, boiled down:
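Exponentially growing mock-infected MT-4 seeded at 1 × 10^5 cells/mL in RPMI-1640 with 10% FCS, penicillin and streptomycin. Incubated with or without serial compound dilutions at 37 °C, 5% CO2. Viability by MTT after 96 h. CC50 = concentration reducing viability 50%.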
For orientation: Formazan colour is commonly taken as a measure of viable cells.

For data set [11], the system named is Poliovirus 1. Put plainly: Antiviral activity against Human poliovirus 1 strain Sabin after 2 days by plaque reduction assay. Particulars: Enterovirus C, 48 h. The class given is functional.
The test system of data set [12] is Human alphaherpesvirus 1. Briefly: Antiviral activity against HSV1 infected in Vero-76 cells after 3 days by plaque reduction assay. In kind it is functional, organism-based. The following applies: Human alphaherpesvirus 1, Vero 76, 72 h.
A short description of data set [13]: Cytotoxicity against hamster BHK21 cells assessed as reduction in cell viability after 48 to 96 hrs by MTT assay. The class given is cell-based, Mesocricetus auratus, BHK-21. Particulars: bhk-21. The gist of the method: as §1

Activity calls are given as the source filed them. No rule for the calls is given here. A value given as a limit tells only on which side of the number the result lay.

As a reminder, the EC50 is the midpoint of the concentration-response curve. The term CC50 denotes the concentration at which the toxic effect on the cells reaches its halfway point. On to `O=c1cccc2n1CC1CC2CN(/N=N/c2cccc([N+](=O)[O-])c2)C1` (configuration not stated), for which the EC50 is over 100 µM in data set [1]; over 90 µM in [3]; at least 90 µM in data set [7]; 80 µM in data set [9]; over 90 µM in data set [11]; over 90 µM in data set [12]. For the same molecule, the CC50 in data set [2] is 90 µM; in data set [8], over 100 µM; in data set [10], over 100 µM; in data set [13] it was over 100 µM. Besides, the result in [4] and in data set [5] was inactive. Besides, the inhibition result in data set [6] is “inactive”.
Take `Clc1ccc(/N=N/N2CCCCC2)cc1`: the EC50 in data set [1], in data set [3], in data set [7], in data set [9], in data set [11] and in data set [12] was over 100 µM each time. For the same molecule, the CC50 in data set [2], in data set [8], in data set [10] and in data set [13] was over 100 µM throughout. For the same molecule, the outcome in data set [4] and in data set [5] was inactive. For the same molecule, in [6], the inhibition result was “inactive”.
`Clc1cccc(/N=N/N2CCCCC2)c1`: the EC50 in [1], in data set [3], in data set [7], in data set [9], in data set [11] and in data set [12] was over 100 µM throughout. The CC50 in [2], in [8], in data set [10] and in data set [13] was over 100 µM throughout. For the same molecule, the result in data set [4] and in data set [5] was inactive. In data set [6], the inhibition entry was “inactive”.
Consider `Brc1ccc(/N=N/N2CCCC2)cc1`, for which the EC50 in data set [1] is over 100 µM; in [3], over 100 µM; in data set [7] it was over 100 µM; in [9], over 100 µM; in data set [11], 51 µM; in data set [12] it was over 100 µM. For the same molecule, the CC50 in [2] is at least 100 µM; in data set [8] it was over 100 µM; in data set [10] it was over 100 µM; in data set [13], over 100 µM. Also, the result in [4] and in [5] was inactive. Moreover, the inhibition entry in data set [6] was “inactive”.
On to `c1ccc(N=NNc2ccccc2)cc1`, for which the CC50 in data set [2] was 90 µM; in data set [8], over 100 µM; in data set [10], 47 µM; in [13], over 100 µM.
In the case of `c1ccc(/N=N/N2CCN(c3ncccn3)CC2)cc1`, the EC50 was over 100 µM in [1]; 10 µM in data set [3]; over 65 µM in data set [7]; over 100 µM in data set [9]; over 65 µM in data set [11]; over 65 µM in data set [12]. Further, the CC50 in [2] is 65 µM; in data set [8], over 100 µM; in data set [10], 90 µM; in data set [13] it was over 100 µM. Also, the result in [4] and in data set [5] was inactive. In addition, the inhibition result in data set [6] is “inactive”.
For `FC(F)(F)c1cccc(/N=N/N2CCCC2)c1`, the half-maximal effective concentration (EC50) in [1], in data set [3], in data set [7], in data set [9], in [11] and in [12] was over 100 µM throughout. Further, the CC50 in data set [2], in data set [8], in data set [10] and in data set [13] was over 100 µM throughout. Moreover, the outcome in data set [4] and in [5] was inactive. Further, the inhibition entry in [6] is “inactive”.

The record behind these values is ChEMBL document CHEMBL1154067, “Antiviral and cytotoxic activities of aminoarylazo compounds and aryltriazene derivatives” (Bioorg Med Chem, 2009).
